Assay results published in ChEMBL document CHEMBL4196023, “Cyclic peptide inhibitors of lysine-specific demethylase 1 with improved potency identified by alanine scanning mutagenesis” (Eur J Med Chem, 2018).
pIC50: −log10 of the molar value. Calls of active or inactive are those of the source. No cut-off for these calls is given here. Positions of bridges follow the written chain, without caps; N, C: chain ends. Residues, ends and D or L forms follow the SMILES beside them. *: point of attachment. Stearoyl = CCCCCCCCCCCCCCCCCC(=O)*

Tests used:
[1] = biological target: Lysine-specific histone demethylase 1A (Homo sapiens) (UniProt O60341); test: Inhibition of LSD1 in human NCI-H526 cells assessed as increase in H3K4me2 marks at promoter of FEZ1 at 100 uM after 48 hrs by ChIP-qPCr method; type: cell-based
Procedure, shortened: (§1)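 NCI-H526 small cell lung carcinoma cells treated 48 h at 100 µM alongside an untreated control. Cells formaldehyde cross-linked, nuclei sonicated and chromatin enzymatically digested. IP with H3K4me2 antibody (normal rabbit IgG as negative control) on protein G magnetic beads. Purified DNA quantified by TaqMan qPCR at promoter regions; fold change by comparative CT (Livak). SD from three qPCR wells.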

[2] = biological target: Lysine-specific histone demethylase 1A (Homo sapiens) (UniProt O60341); test: Inhibition of LSD1 in human NCI-H526 cells assessed as increase in H3K4me2 marks at promoter of IGFBP2 at 100 uM after 48 hrs by ChIP-qPCr method; type: cell-based; procedure, shortened: as §1
[3] = tested on: K562; test: Antiproliferative activity against human K562 cells after 72 hrs by MTS assay; type: functional, cell-based; details: K562, 72 h
[4] = tested on: MCF7; test: Antiproliferative activity against human MCF7 cells after 72 hrs by MTS assay; type: functional, cell-based; details: MCF7, 72 h
[5] = tested on: Calu-6; test: Antiproliferative activity against human Calu6 cells after 72 hrs by MTS assay; type: functional, cell-based; details: Calu-6, 72 h
[6] = tested on: Calu-6; test: Inhibition of cell proliferation in human Calu6 cells at 100 uM after 72 hrs by MTS assay; type: functional, cell-based
Procedure, shortened: (§2)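 Calu-6 cells grown in EMEM with 10% FBS. Seeded at 2,000 cells/well and attached for one day, then treated 72 h at 37°C, 5% CO2. MTS added for 2 h and absorbance read at 490 nm minus 690 nm. % cell death calculated against untreated control. Mean of 3 determinations ± S.E.M.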

[7] = biological target: LSD1/CoREST complex (Homo sapiens) (UniProt O60341+Q9UKL0); test: Inhibition of recombinant human LSD1/CoREST at 500 nM preincubated for 5 mins followed by ART-(N,N-dimethyl-K)-QTARKSTGGKAPRKQLA substrate addition measured after 25 mins by fluorescence assay relative to control
[8] = tested on: Calu-6; test: Inhibition of cell proliferation in human Calu6 cells up to 1 uM after 72 hrs by MTS assay; type: functional, cell-based; procedure, shortened: as §2
[9] = biological target: Lysine-specific histone demethylase 1A (Homo sapiens) (UniProt O60341); test: Inhibition of LSD1 in human K562 cells assessed as increase in H3K4me2 expression at 10 uM after 48 hrs by Western lot analysis relative to control; type: cell-based
[10] = biological target: Lysine-specific histone demethylase 1A (Homo sapiens) (UniProt O60341); test: Inhibition of LSD1 in human Calu6 cells assessed as increase in H3K4me2 expression at 10 uM after 48 hrs by Western lot analysis relative to control; type: cell-based
[11] = tested on: K562; test: Antiproliferative activity against human K562 cells assessed as cell death at 100 uM after 72 hrs by MTS assay relative to control; type: functional
[12] = tested on: K562; test: Antiproliferative activity against human K562 cells assessed as cell death at 1 uM after 72 hrs by MTS assay relative to control; type: functional

LSD1/CoREST complex (Homo sapiens), sequence (Q9UKL0 whole entry, looked up, other chains not shown): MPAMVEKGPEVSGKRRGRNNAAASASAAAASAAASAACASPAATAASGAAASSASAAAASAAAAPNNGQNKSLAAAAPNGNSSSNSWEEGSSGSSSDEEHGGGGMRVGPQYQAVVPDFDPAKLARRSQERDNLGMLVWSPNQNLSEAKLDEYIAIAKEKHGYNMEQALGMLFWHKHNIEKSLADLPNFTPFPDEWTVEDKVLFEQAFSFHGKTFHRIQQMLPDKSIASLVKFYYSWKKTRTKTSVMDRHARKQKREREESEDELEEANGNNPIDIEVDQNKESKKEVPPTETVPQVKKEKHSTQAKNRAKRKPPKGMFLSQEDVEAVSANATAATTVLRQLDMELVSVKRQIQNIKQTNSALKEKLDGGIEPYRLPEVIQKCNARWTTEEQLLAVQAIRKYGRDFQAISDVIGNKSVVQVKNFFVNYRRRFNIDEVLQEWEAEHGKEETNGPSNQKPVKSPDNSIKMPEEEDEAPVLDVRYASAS

Row | SMILES | pIC50 [3] | pIC50 [4] | pIC50 [5] | inhibition [6] | inhibition [7] [%] | inhibition [8] | also measured
1 | c1ccc([C@@H]2C[C@H]2NC2CCNCC2)cc1 (relative stereo) |  |  |  |  |  |  | inhibition [1]: Active; inhibition [2]: Active
2 | CSCC[C@H](NC(=O)[C@H](C)NC(=O)[C@H](CCCNC(=N)N)NC(=O)[C@H](C)N)C(=O)N[C@H]1CCCCNC(=O)CC[C@@H](C(N)=O)NC(=O)[C@H](CCCCN)NC(=O)[C@H](CCCNC(=N)N)NC(=O)[C@H](C)NC(=O)[C@H]([C@@H](C)O)NC1=O (H-ARAMKTARKE-NH2; lactam 5-10) |  |  |  | inactive | 59.8 | inactive | 
3 | CSCC[C@H](NC(=O)[C@H](C)NC(=O)[C@H](CCCNC(=N)N)NC(=O)[C@H](C)N)C(=O)N[C@H]1CCCCNC(=O)CC[C@@H](C(=O)N[C@H](C(=O)NCC(=O)NCC(=O)N[C@@H](CCCCN)C(=O)N[C@@H](C)C(N)=O)[C@@H](C)O)NC(=O)[C@H](CCCCN)NC(=O)[C@H](CCCNC(=N)N)NC(=O)[C@H](C)NC(=O)[C@H]([C@@H](C)O)NC1=O (H-ARAMKTARKETGGKA-NH2; lactam 5-10) |  |  |  | inactive | 73.4 | inactive | Activity [11]: 11%; Activity [12]: 53%
4 | CSCC[C@H](NC(=O)[C@H](C)NC(=O)[C@H](CCCNC(=N)N)NC(=O)[C@H](C)N)C(=O)N[C@H]1CCCCNC(=O)CC[C@@H](C(=O)N[C@H](C(=O)NCC(N)=O)[C@@H](C)O)NC(=O)[C@H](CCCCN)NC(=O)[C@H](CCCNC(=N)N)NC(=O)[C@H](C)NC(=O)[C@H]([C@@H](C)O)NC1=O (H-ARAMKTARKETG-NH2; lactam 5-10) |  |  |  | inactive | 67.3 | inactive | Activity [11]: 18%; Activity [12]: 90%
5 | CSCC[C@H](NC(=O)[C@H](C)NC(=O)[C@H](CCCNC(=N)N)NC(=O)[C@H](C)N)C(=O)N[C@H]1CCCCNC(=O)CC[C@@H](C(=O)N[C@H](C(=O)NCC(=O)NCC(=O)N[C@@H](CCCCN)C(=O)N[C@@H](C)C(=O)N2CCC[C@H]2C(=O)N[C@@H](CCCNC(=N)N)C(=O)N[C@@H](CCCCN)C(N)=O)[C@@H](C)O)NC(=O)[C@H](CCCCN)NC(=O)[C@H](CCCNC(=N)N)NC(=O)[C@H](C)NC(=O)[C@H]([C@@H](C)O)NC1=O (H-ARAMKTARKETGGKAPRK-NH2; lactam 5-10) |  |  |  | inactive | 98 | inactive | Activity [11]: 9.5%; Activity [12]: 59%

Now from value to molecule, other results behind:

Row | pIC50 [3] | pIC50 [4] | pIC50 [5] | SMILES | inhibition [6] | inhibition [7] [%] | inhibition [8] | also measured
6 | 5.09 | 3.81 | 4.03 | CSCC[C@H](NC(=O)[C@@H](NC(=O)[C@H](CCCNC(=N)N)NC(=O)[C@H](C)N)[C@@H](C)O)C(=O)N[C@H]1CCCCNC(=O)CC[C@@H](C(=O)N[C@H](C(=O)NCC(=O)NCC(=O)N[C@@H](CCCCN)C(=O)N[C@@H](C)C(=O)N2CCC[C@H]2C(=O)N[C@@H](CCCNC(=N)N)C(=O)N[C@@H](CCCCN)C(=O)N[C@@H](CCC(N)=O)C(=O)N[C@@H](CC(C)C)C(=O)N[C@@H](C)C(N)=O)[C@@H](C)O)NC(=O)[C@H](CCCCN)NC(=O)[C@H](CCCNC(=N)N)NC(=O)[C@H](C)NC(=O)[C@H](C)NC1=O (H-ARTMKAARKETGGKAPRKQLA-NH2; lactam 5-10) |  |  |  | 
7 |  | 4.44 | 4.03 | CCCCCCCCCC(=O)NCCCC[C@H](NC(=O)[C@H](C)NC(=O)[C@H](CC(C)C)NC(=O)[C@H](CCC(N)=O)NC(=O)[C@H](CCCCN)NC(=O)[C@H](CCCNC(=N)N)NC(=O)[C@@H]1CCCN1C(=O)[C@H](C)NC(=O)[C@H](CCCCN)NC(=O)CNC(=O)CNC(=O)[C@@H](NC(=O)[C@@H]1CCC(=O)NCCCC[C@H](NC(=O)[C@H](CCSC)NC(=O)[C@@H](NC(=O)[C@H](CCCNC(=N)N)NC(=O)[C@H](C)N)[C@@H](C)O)C(=O)N[C@@H]([C@@H](C)O)C(=O)N[C@@H](C)C(=O)N[C@@H](CCCNC(=N)N)C(=O)N[C@@H](CCCCN)C(=O)N1)[C@@H](C)O)C(N)=O |  |  |  | inhibition [1]: Active; inhibition [2]: Active; fold change (FC) [9]: 17.6; Activity [10]: inactive
8 | 4.45 | 3.41 | 3.39 | CSCC[C@H](NC(=O)[C@@H](NC(=O)[C@H](CCCNC(=N)N)NC(=O)[C@H](C)N)[C@@H](C)O)C(=O)N[C@H]1CCCCNC(=O)CC[C@@H](C(=O)N[C@H](C(=O)NCC(=O)NCC(=O)N[C@@H](CCCCN)C(=O)N[C@@H](C)C(=O)N[C@@H](C)C(=O)N[C@@H](CCCNC(=N)N)C(=O)N[C@@H](CCCCN)C(=O)N[C@@H](CCC(N)=O)C(=O)N[C@@H](CC(C)C)C(=O)N[C@@H](C)C(N)=O)[C@@H](C)O)NC(=O)[C@H](CCCCN)NC(=O)[C@H](CCCNC(=N)N)NC(=O)[C@H](C)NC(=O)[C@H]([C@@H](C)O)NC1=O (H-ARTMKTARKETGGKAARKQLA-NH2; lactam 5-10) |  |  |  | 
9 | 3.86 | 2.91 | 3.02 | CC(C)C[C@H](NC(=O)[C@H](CCC(N)=O)NC(=O)[C@H](CCCCN)NC(=O)[C@H](CCCNC(=N)N)NC(=O)[C@@H]1CCCN1C(=O)[C@H](C)NC(=O)[C@H](CCCCN)NC(=O)CNC(=O)CNC(=O)[C@@H](NC(=O)[C@@H]1CCC(=O)NCCCC[C@H](NC(=O)[C@H](C)NC(=O)[C@@H](NC(=O)[C@H](CCCNC(=N)N)NC(=O)[C@H](C)N)[C@@H](C)O)C(=O)N[C@@H]([C@@H](C)O)C(=O)N[C@@H](C)C(=O)N[C@@H](CCCNC(=N)N)C(=O)N[C@@H](CCCCN)C(=O)N1)[C@@H](C)O)C(=O)N[C@@H](C)C(N)=O (H-ARTAKTARKETGGKAPRKQLA-NH2; lactam 5-10) |  |  |  | 
10 | 3.70 | 3.81 | 3.80 | CSCC[C@H](NC(=O)[C@@H](NC(=O)[C@H](CCCNC(=N)N)NC(=O)[C@H](C)N)[C@@H](C)O)C(=O)N[C@H]1CCCCNC(=O)CC[C@@H](C(=O)N[C@H](C(=O)NCC(=O)NCC(=O)N[C@@H](C)C(=O)N[C@@H](C)C(=O)N2CCC[C@H]2C(=O)N[C@@H](CCCNC(=N)N)C(=O)N[C@@H](CCCCN)C(=O)N[C@@H](CCC(N)=O)C(=O)N[C@@H](CC(C)C)C(=O)N[C@@H](C)C(N)=O)[C@@H](C)O)NC(=O)[C@H](CCCCN)NC(=O)[C@H](CCCNC(=N)N)NC(=O)[C@H](C)NC(=O)[C@H]([C@@H](C)O)NC1=O (H-ARTMKTARKETGGAAPRKQLA-NH2; lactam 5-10) |  |  |  | 
11 |  | 5.36 | 5.10 | CCCCCCCCCCCCCCCCCC(=O)NCCCC[C@H](NC(=O)[C@H](C)NC(=O)[C@H](CC(C)C)NC(=O)[C@H](CCC(N)=O)NC(=O)[C@H](CCCCN)NC(=O)[C@H](CCCNC(=N)N)NC(=O)[C@@H]1CCCN1C(=O)[C@H](C)NC(=O)[C@H](CCCCN)NC(=O)CNC(=O)CNC(=O)[C@@H](NC(=O)[C@@H]1CCC(=O)NCCCC[C@H](NC(=O)[C@H](CCSC)NC(=O)[C@@H](NC(=O)[C@H](CCCNC(=N)N)NC(=O)[C@H](C)N)[C@@H](C)O)C(=O)N[C@@H]([C@@H](C)O)C(=O)N[C@@H](C)C(=O)N[C@@H](CCCNC(=N)N)C(=O)N[C@@H](CCCCN)C(=O)N1)[C@@H](C)O)C(N)=O |  |  |  | 
12 | 4.38 | 3.00 | 3.12 | CSCC[C@H](NC(=O)[C@@H](NC(=O)[C@H](CCCNC(=N)N)NC(=O)[C@H](C)N)[C@@H](C)O)C(=O)N[C@H]1CCCCNC(=O)CC[C@@H](C(=O)N[C@H](C(=O)N[C@@H](C)C(=O)NCC(=O)N[C@@H](CCCCN)C(=O)N[C@@H](C)C(=O)N2CCC[C@H]2C(=O)N[C@@H](CCCNC(=N)N)C(=O)N[C@@H](CCCCN)C(=O)N[C@@H](CCC(N)=O)C(=O)N[C@@H](CC(C)C)C(=O)N[C@@H](C)C(N)=O)[C@@H](C)O)NC(=O)[C@H](CCCCN)NC(=O)[C@H](CCCNC(=N)N)NC(=O)[C@H](C)NC(=O)[C@H]([C@@H](C)O)NC1=O (H-ARTMKTARKETAGKAPRKQLA-NH2; lactam 5-10) |  |  |  | 
13 |  | 5.34 | 5.00 | CCCCCCCCCCCCCCCCCC(=O)NCCCC[C@H](NC(=O)[C@H](C)NC(=O)[C@H](CC(C)C)NC(=O)[C@H](CCC(N)=O)NC(=O)[C@H](CCCCN)NC(=O)[C@H](CCCNC(=N)N)NC(=O)[C@@H]1CCCN1C(=O)[C@H](C)NC(=O)[C@H](CCCCN)NC(=O)CNC(=O)CNC(=O)[C@@H](NC(=O)[C@@H]1CCC(=O)NCCCC[C@H](NC(=O)[C@H](CCSC)NC(=O)[C@H](C)NC(=O)[C@H](CCCNC(=N)N)NC(=O)[C@H](C)N)C(=O)N[C@@H]([C@@H](C)O)C(=O)N[C@@H](C)C(=O)N[C@@H](CCCNC(=N)N)C(=O)N[C@@H](CCCCN)C(=O)N1)[C@@H](C)O)C(N)=O (H-ARAMKTARKETGGKAPRKQLAK(Stearoyl)-NH2; lactam 5-10) |  |  |  | 
